Source: ChEMBL document CHEMBL4014334, “BET Bromodomain Inhibitors with One-Step Synthesis Discovered from Virtual Screen” (J Med Chem, 2017)

Legend:
[1] = target: Nucleosome-remodeling factor subunit BPTF (Homo sapiens, UniProt Q12830); assay: Binding affinity to 5FW-labeled BPTF (unknown origin) by PrOF NMR spectroscopic analysis
Outline: (§1)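 BrdT samples also contain 3 mM DTT. Spectra recorded with compound present and absent at 500 MHz, 90° flip angle, 0.7 s relaxation delay, 0.1 s acquisition, 500 transients. The read-out is broadening or shift of the binding-pocket Trp resonance.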

[2] = target: Bromodomain-containing protein 4 (Homo sapiens, UniProt O60885); assay: Binding affinity to 5FW-labeled BRD4 bromodomain 1 (unknown origin) expressed in Escherichia coli BL21(DE3) by PrOF NMR spectroscopic analysis; outline: as §1
[3] = target: T1, Bromodomain testis-specific protein (Homo sapiens, UniProt Q58F21); assay: Binding affinity to 5FW-labeled BRDT bromodomain 1 W50 residue (unknown origin) expressed in Escherichia coli BL21(DE3) by PrOF NMR spectroscopic analysis
Outline: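 5FW-BrdT(1) at 40–50 μM in 50 mM Tris, 100 mM NaCl, 3 mM DTT, pH 7.4, 5% D2O. The pocket Trp resonance is followed for broadening and for a new upfield peak as ligand is titrated.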

[4] = target: T1, Bromodomain testis-specific protein; assay: Binding affinity to 5FW-labeled BRDT bromodomain 1 residue (unknown origin) expressed in Escherichia coli BL21(DE3) by PrOF NMR spectroscopic analysis

CCn1c(N)cc(=O)[nH]c1=O
Kd [1]: 6800 µM
Kd [2]: 660 µM
Kd [3]: 1500 µM
Kd [4]: 1500 µM
